Measurements gathered from unrelated publications.
Compare with care: the assays were run in different laboratories.
Cell line: HCT-116
Effect on: cell growth or viability

| SMILES | test | setting | endpoint | value |
| --- | --- | --- | --- | --- |
| COc1cccc(Oc2ccccc2NC(=O)CNC(=O)c2cccc3ccccc23)c1 | SRB | 48 h | GI50 | 0.0955 µM |
| COc1ccc(C(=O)/C=C/c2cccc(Cl)c2Cl)cc1S(N)(=O)=O | SRB | 48 h | GI50 | 1.3 µM |
| Cc1cc(C)n(C(=S)[S][Au][PH](CCCCCC[PH]([Au][S]C(=S)n2nc(C)cc2C)(c2ccccc2)c2ccccc2)(c2ccccc2)c2ccccc2)n1 |  |  | GI50 | 0.38 µM |
| COc1ccc2cc(/C=N/n3c(C)nc4ccc(Br)cc4c3=O)ccc2c1 | LDH | 200 µg/mL, 24 h | viability | 57% |
| COc1ccc(NC(=O)c2c(Nc3ccccc3)sc(C#N)c2NC(=O)CNc2ccc(Cl)cc2)cc1 | SRB | 0.1 µM, 48 h | viability | 72% |
| COc1ccc(C(=O)/C=C/c2cccc3ccccc23)cc1S(N)(=O)=O | SRB | 48 h | GI50 | 1.3 µM |
| COc1cc2c(OC)nc3c4cc5c(cc4cc(O)c3c2cc1OC)OCO5 | MTT | 72 h | GI50 | 5.7 µM |
| COc1cccc2c1C(=O)c1c(O)c3c(c(O)c1C2=O)C[C@@](O)(C(=O)CO)C[C@@H]3O[C@H]1C[C@H](N)[C@H](O)[C@H](C)O1 | SRB |  | IC50 | 57.8 µM |
| COc1ccc(C(=O)/C=C/c2ccc(Cl)c(Cl)c2)cc1S(N)(=O)=O | SRB | 10 µM | inhibition | 196% |
| COc1ccc(NCC(=O)Nc2c(C#N)sc(Nc3ccccc3)c2C(=O)Nc2ccc(OC)cc2)cc1 | SRB | 10 nM, 48 h | viability | 82.6% |
| COc1cc2c(OC)nc3c4cc5c(cc4cc(OCCN4CCCC4)c3c2cc1OC)OCO5 | MTT | 72 h | GI50 | 64 µM |
| COc1ccc(NC(=O)c2c(Nc3ccccc3)sc(C(=O)NN=Cc3ccc(OC)c(O)c3)c2NC(C)=O)cc1 | SRB | 10 nM, 48 h | viability | 83.7% |
| CCc1ccc(/C=N/n2c(C)nc3ccc(C)cc3c2=O)s1 | LDH | 200 µg/mL, 24 h | viability | 86.5% |
| COc1ccc(C(=O)/C=C/c2cccnc2)cc1S(N)(=O)=O | SRB | 48 h | GI50 | 3.2 µM |
| COc1cc(/C=N/n2c(C)nc3ccc(C)cc3c2=O)ccc1OCc1ccccc1 | LDH | 200 µg/mL, 24 h | viability | 74.5% |
| CNC(=O)c1cc(Oc2ccc(NC(=O)Nc3ccc(Cl)c(C(F)(F)F)c3)cc2)ccn1 | SRB | 1 µM, 48 h | viability | 46.6% |
| CCN(CC)CCCOc1cc2cc3c(cc2c2nc(OC)c4cc(OC)c(OC)cc4c12)OCO3 | MTT | 72 h | GI50 | 13 µM |
| COc1cc(NCC(=O)Nn2c(C)nc3ccc(Cl)cc3c2=O)cc(OC)c1OC | LDH | 200 µg/mL, 24 h | viability | 54.5% |
| COc1ccccc1/C=C/C(=O)c1ccc(OC)c(S(N)(=O)=O)c1 | SRB | 48 h | GI50 | 2.5 µM |
| COc1ccc(NC(=O)c2c(Nc3ccccc3)sc(C(=O)NN=Cc3cc(OC)c(OC)c(OC)c3)c2NC(C)=O)cc1 | SRB | 100 µM, 48 h | viability | 43.2% |
| COc1ccc(C(=O)/C=C/c2ccccc2Br)cc1S(N)(=O)=O | SRB | 10 µM | inhibition | 197% |
| COc1ccc(NC(=O)c2c(Nc3ccccc3)sc(C#N)c2NC(=O)CNc2ccc(OC)c(OC)c2)cc1 | SRB | 0.1 µM, 48 h | viability | 76% |
| COc1ccc(C(=O)/C=C/c2ccc3c(c2)OCCO3)cc1S(N)(=O)=O | SRB | 10 µM | inhibition | 57% |
| COc1ccc(NC(=O)c2c(Nc3ccccc3)sc(C(=O)NN=Cc3ccc(Cl)cc3)c2NC(C)=O)cc1 | SRB | 1 µM, 48 h | viability | 74.2% |
| Cc1c(OCC(F)(F)F)ccnc1COc1ccc(NC(=O)Nc2cccc(C(F)(F)F)c2)cc1 | MTT | 72 h | IC50 | 5.43 µM |
| COc1cc2c(OC)nc3c4cc5c(cc4cc(OCCCN4CCC(N6CCCCC6)CC4)c3c2cc1OC)OCO5 | MTT | 72 h | GI50 | 5.7 µM |
| COc1ccc(C(=O)/C=C/c2ccc3ccccc3c2)cc1S(N)(=O)=O | SRB | 10 µM | inhibition | 198% |
